# Measured values published in article PMC5402713 (Pain, 2017).
# Legend:
# mouse TRPM3α2 [1] = target: T1, mouse TRPM3α2 (Mus musculus, UniProt J9SQF3); type: cell-based; settings: for Hill coefficient of TRPM3 inhibition: Fluo-4-loaded HEKmTRPM3 cells, PregS-induced Ca2+ signal; for TRPM3 inhibition relative to mefenamic acid: primary screen, data not shown
# mouse TRPM3α2 [2] = target: T1, mouse TRPM3α2; test: Whole-cell patch-clamp of TRPM3 currents in HEKmTRPM3 cells; type: cell-based
# human TRPM8 = human TRPM8 (Homo sapiens, UniProt Q7Z2W7); test: Selectivity Ca2+ assay in HEKhTRPM8 cells, menthol-stimulated; type: cell-based; settings: menthol 300 μM, drug up to 50 μM
# In short: (§1)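 Stable HEK293 lines expressing human TRPA1, rat TRPV1 or human TRPM8 were loaded in suspension with Fluo-4/AM (4 μM, 30 min, 37°C) and resuspended in HEPES-buffered saline, pH 7.4. Cells were pre-exposed to test compound in 384-well plates. After baseline reading, cells were stimulated with 30 μM AITC (TRPA1), 2 μM capsaicin (TRPV1) or 300 μM menthol (TRPM8). Background-corrected fluorescence was normalized to initial intensity (F/F₀).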
# human ankyrin-like TRPA1 = human ankyrin-like TRPA1 (Homo sapiens, UniProt O75762); test: Selectivity Ca2+ assay in HEKhTRPA1 cells, AITC-stimulated; type: cell-based; settings: AITC 30 μM; for Inhibition of AITC-induced TRPA1 activation: drug up to 50 μM
# In short: as §1
# human TRPM2 = human TRPM2 (Homo sapiens, UniProt O94759); test: H2O2-induced [Ca2+]i signals in HEK cells expressing human TRPM2; type: cell-based; settings: diclofenac at concentrations above 1 μM, data not shown
# [3] = physiological pH, no reference given; cited from earlier work
# TRPA1 = settings: read-out: EC50 of TRPA1 activation; cited from earlier work
# rat TRPV1 = rat TRPV1 (Rattus norvegicus, UniProt O35433); test: Selectivity Ca2+ assay in HEKrTRPV1 cells, capsaicin-stimulated; type: cell-based; settings: capsaicin 2 μM, drug up to 50 μM
# In short: as §1
# [4] = cited from earlier work
# mouse TRPM3α2 [5] = target: T1, mouse TRPM3α2; type: cell-based; settings: 10 μM primidone, temperature 22 to 37°C, Fura-2
# rat DRG neurones = test: Single-cell Fura-2 [Ca2+]i measurement in isolated rat DRG neurones; type: cell-based; settings: 10 μM primidone
# human TRPM3α2 = human TRPM3α2 (Homo sapiens, UniProt Q9HCF6); type: cell-based; settings: qualitative; PregS 35 μM, primidone 25 μM
# In short: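 HEK293 cells were grown in MEM with Earle's salts, 10% FCS, 2 mM L-glutamine and penicillin/streptomycin. 1–2 days after seeding, they were transfected with 2 μg plasmid encoding human TRPM3α2 C-terminally fused to YFP and used 2 days later. For [Ca²⁺]i measurement, 35 μM PregS and 25 μM test compound were added sequentially. Nontransfected HEK293 cells served as control.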
# C57BL/6J mice [6] = test: Pregnenolone sulfate-induced chemical pain in mice; type: in vivo, mouse; settings: for Nociception as duration per single response, compared with controls: data not shown
# In short: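 Mice received i.p. test compound (0.5, 2, 10 mg·kg⁻¹, suspended in 0.5% Tween 20) or vehicle. After 20 min, 5 nmol PregS (in sterile water, 10 μL total) was injected into the right hind paw. Over 180 s, observers recorded latency to the first response, number of responses and total duration of licking, lifting and shaking. n = 8 each; mean ± SEM; one-way ANOVA.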
# C57BL/6J mice [7] = test: Hot plate test; type: in vivo, mouse; settings: 52°C
# In short: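 Male C57BL/6J mice were placed on a 52°C hot plate 20 min after i.p. test compound (0.5, 2, 10 mg·kg⁻¹ in 0.5% Tween 20) or vehicle. Latency to the first nocifensive hind-paw response was recorded, with a 45 s cutoff. Mean ± SEM; one-way ANOVA.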
# C57BL/6J mice [8] = test: Exploratory motor activity; type: in vivo, mouse; settings: primidone 10 mg·kg^−1 i.p., after 120 minutes
# In short: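 Male C57BL/6J mice, 10–12 weeks old. Test compound was suspended in 0.5% Tween 20, which also served as vehicle control, and given i.p. Travelled distance in an opaque open-field box was video-tracked for 5 min, both immediately before the hot plate test and 120 min after dosing. n = 10 each; mean ± SEM; one-way ANOVA.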
# C57BL/6J mice [9] = test: Tail immersion test; type: in vivo, mouse; settings: primidone 1 mg·kg^−1 i.p., 48°C
# In short: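 Tail immersion in male C57BL/6J mice given test compound at 1 mg·kg⁻¹ i.p. or vehicle (0.5% Tween 20). Each mouse was restrained in a 50 mL conical tube, and the distal half of the tail was dipped in water at 48.0 ± 0.5°C. Latency to vigorous tail flexion was recorded, with a 15 s cutoff. n = 10 each; mean ± SEM.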
# C57BL/6J mice [10] = test: CFA-induced inflammatory thermal hyperalgesia, hot plate; type: in vivo, mouse; settings: primidone 1 mg·kg^−1 i.p., 24 hours after CFA
# T1 sequence (J9SQF3 1-1709 isoform J9SQF3-12): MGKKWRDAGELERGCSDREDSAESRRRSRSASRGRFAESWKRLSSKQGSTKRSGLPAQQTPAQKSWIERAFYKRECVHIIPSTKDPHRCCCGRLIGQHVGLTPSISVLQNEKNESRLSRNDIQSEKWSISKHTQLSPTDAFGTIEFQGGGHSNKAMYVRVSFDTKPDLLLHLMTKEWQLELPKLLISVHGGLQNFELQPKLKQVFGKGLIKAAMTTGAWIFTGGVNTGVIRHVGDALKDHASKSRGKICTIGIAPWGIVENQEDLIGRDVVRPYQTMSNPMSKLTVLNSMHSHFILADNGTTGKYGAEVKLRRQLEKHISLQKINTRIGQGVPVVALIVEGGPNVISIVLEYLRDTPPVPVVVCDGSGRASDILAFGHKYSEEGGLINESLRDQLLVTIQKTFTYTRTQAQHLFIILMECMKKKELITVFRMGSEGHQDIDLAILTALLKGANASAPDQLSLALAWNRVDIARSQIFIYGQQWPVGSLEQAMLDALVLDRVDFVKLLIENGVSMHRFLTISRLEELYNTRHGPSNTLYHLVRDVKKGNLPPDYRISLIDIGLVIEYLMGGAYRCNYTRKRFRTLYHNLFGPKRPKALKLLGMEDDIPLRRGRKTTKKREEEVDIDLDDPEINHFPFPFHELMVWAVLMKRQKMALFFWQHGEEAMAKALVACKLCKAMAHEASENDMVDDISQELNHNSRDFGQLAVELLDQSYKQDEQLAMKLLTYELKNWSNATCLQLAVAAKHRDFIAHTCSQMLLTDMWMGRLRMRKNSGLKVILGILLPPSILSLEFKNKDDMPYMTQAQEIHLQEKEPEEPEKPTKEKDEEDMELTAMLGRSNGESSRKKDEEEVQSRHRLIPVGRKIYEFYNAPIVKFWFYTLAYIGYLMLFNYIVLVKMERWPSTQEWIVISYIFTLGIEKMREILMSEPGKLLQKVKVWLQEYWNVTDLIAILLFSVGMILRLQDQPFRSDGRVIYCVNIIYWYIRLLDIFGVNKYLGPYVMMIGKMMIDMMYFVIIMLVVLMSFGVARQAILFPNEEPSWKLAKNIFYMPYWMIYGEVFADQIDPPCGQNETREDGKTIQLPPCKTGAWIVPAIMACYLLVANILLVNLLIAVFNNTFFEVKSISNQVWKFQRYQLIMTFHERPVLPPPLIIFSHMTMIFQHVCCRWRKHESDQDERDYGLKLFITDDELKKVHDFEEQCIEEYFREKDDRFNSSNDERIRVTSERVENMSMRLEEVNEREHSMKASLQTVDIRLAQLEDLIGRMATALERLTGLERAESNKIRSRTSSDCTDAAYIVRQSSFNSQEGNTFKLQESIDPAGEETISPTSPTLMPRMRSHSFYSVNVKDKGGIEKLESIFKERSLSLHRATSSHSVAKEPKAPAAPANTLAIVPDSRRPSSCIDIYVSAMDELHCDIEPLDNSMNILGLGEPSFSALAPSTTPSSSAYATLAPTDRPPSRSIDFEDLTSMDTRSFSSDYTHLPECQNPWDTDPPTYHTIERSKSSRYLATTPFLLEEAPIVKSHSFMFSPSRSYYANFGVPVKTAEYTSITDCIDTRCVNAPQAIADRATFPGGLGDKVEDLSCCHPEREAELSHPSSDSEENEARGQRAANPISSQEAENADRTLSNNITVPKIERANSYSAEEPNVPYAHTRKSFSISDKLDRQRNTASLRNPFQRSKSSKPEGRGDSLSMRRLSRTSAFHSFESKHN
# human TRPM8, sequence (Q7Z2W7 whole entry): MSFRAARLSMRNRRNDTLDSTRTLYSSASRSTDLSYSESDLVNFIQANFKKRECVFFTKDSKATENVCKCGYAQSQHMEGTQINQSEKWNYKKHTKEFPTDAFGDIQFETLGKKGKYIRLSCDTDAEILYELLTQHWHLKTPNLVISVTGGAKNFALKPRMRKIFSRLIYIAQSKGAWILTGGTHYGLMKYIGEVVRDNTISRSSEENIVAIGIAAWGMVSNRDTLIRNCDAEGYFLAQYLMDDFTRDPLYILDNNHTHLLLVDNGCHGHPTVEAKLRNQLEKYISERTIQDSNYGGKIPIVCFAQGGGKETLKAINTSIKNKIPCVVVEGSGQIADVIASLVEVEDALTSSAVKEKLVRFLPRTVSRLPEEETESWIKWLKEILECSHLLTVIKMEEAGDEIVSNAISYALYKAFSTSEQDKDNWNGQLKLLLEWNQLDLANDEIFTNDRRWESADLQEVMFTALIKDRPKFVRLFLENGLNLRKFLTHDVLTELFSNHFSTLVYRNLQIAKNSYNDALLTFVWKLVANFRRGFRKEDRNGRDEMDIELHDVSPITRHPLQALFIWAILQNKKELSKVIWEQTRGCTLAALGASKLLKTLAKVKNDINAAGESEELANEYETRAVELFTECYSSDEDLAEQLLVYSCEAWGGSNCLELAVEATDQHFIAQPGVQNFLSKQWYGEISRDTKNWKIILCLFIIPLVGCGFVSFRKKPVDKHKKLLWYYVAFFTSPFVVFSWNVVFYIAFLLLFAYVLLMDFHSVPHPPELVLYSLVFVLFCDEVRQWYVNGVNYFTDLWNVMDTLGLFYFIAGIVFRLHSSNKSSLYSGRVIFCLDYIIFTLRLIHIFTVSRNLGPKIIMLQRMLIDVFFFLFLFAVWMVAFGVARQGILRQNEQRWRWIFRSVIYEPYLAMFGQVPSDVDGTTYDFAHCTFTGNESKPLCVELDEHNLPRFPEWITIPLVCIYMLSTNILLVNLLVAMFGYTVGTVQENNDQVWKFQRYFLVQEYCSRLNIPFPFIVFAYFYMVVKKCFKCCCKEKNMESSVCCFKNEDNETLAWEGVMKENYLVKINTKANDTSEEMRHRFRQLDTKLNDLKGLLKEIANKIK
# human ankyrin-like TRPA1, sequence (O75762 whole entry): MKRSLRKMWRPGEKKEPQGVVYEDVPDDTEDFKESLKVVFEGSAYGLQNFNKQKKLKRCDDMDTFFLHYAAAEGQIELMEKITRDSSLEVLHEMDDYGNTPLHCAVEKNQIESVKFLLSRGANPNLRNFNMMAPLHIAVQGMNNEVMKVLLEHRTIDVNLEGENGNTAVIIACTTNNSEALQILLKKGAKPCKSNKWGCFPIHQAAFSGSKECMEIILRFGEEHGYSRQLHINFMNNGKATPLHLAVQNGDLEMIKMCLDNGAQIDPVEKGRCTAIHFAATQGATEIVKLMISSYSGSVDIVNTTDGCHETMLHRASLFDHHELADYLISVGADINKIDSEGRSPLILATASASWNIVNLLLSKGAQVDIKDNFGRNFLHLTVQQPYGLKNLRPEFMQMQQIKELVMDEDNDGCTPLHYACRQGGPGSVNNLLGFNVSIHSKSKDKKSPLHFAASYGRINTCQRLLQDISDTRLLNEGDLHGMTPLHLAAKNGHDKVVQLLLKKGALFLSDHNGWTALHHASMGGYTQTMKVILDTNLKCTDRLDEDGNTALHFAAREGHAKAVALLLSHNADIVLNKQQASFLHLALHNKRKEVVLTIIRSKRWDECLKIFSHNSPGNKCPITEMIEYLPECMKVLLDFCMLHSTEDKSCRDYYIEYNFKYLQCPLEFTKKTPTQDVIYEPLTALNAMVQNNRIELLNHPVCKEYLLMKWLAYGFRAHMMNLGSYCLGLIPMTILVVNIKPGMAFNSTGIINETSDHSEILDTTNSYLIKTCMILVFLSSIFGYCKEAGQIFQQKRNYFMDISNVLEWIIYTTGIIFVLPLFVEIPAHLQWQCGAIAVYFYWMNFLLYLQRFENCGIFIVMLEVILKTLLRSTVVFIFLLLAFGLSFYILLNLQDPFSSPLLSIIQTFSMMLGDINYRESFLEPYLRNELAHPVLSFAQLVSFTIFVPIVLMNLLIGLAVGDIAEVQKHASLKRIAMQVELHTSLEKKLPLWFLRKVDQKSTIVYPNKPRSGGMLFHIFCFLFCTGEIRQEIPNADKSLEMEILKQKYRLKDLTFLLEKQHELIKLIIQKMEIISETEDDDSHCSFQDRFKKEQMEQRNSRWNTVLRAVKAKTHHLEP
# rat TRPV1, sequence (O35433 whole entry): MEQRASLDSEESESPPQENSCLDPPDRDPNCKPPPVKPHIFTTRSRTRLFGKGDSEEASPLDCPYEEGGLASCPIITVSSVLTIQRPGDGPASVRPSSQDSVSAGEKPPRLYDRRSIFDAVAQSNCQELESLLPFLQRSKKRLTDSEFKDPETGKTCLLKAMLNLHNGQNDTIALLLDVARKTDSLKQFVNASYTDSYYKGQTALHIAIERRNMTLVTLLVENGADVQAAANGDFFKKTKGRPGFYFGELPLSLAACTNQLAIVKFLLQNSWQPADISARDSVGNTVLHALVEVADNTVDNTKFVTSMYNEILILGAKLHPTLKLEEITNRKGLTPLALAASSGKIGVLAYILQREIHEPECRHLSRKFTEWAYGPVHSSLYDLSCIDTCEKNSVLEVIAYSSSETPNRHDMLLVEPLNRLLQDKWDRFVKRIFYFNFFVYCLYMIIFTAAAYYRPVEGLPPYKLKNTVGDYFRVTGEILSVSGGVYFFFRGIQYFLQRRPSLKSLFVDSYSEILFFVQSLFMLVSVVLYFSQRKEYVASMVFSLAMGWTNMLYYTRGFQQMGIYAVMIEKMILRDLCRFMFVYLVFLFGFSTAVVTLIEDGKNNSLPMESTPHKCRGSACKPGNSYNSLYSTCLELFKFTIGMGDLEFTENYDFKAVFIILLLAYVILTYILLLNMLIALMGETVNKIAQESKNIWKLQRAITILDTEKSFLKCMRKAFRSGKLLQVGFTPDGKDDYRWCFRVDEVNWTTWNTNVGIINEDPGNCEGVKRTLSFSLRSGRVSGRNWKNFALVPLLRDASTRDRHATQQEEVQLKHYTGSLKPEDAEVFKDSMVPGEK
structure (smiles),measurement,setting,value
O=C(O)Cc1ccccc1Nc1c(Cl)cccc1Cl [diclofenac],Hill coefficient of TRPM3 inhibition,mouse TRPM3α2 [1],1.2 ± 0.1
same,Effect on PregS-induced inward and outward currents,"mouse TRPM3α2 [2]; 25 μM diclofenac in bath, 35 μM PregS",almost completely abolished
same,Effect of intracellularly perfused drug on PregS-induced currents,mouse TRPM3α2 [2]; 25 μM diclofenac in pipette solution,did not prevent PregS-induced currents
same,inhibition at 5 µM,mouse TRPM3α2 [2]; read-out: Inhibition of depolarizing inward currents,~70%
same,Inhibition of menthol-induced TRPM8 activation,human TRPM8,almost unaffected
same,Attenuation of responses to AITC stimulation,human ankyrin-like TRPA1; diclofenac at concentrations higher than 50 μM,about 50%
same,Inhibition of H2O2-induced [Ca2+]i signals,human TRPM2,partial inhibition
same,"Share of deprotonized, negatively charged microspecies",[3],> 99%
same,EC50,TRPA1,210 µM
O=C(O)c1ccccc1Nc1cccc(C(F)(F)F)c1 [flufenamic acid],TRPM3 inhibition relative to mefenamic acid,mouse TRPM3α2 [1],less potent and poorly specific TRPM3 inhibitors
CNCCCC12CCC(c3ccccc31)c1ccccc12 [maprotiline],Inhibition of capsaicin-induced TRPV1 activation,rat TRPV1,no apparent inhibition
same,Inhibition of menthol-induced TRPM8 activation,human TRPM8,no apparent inhibition
same,Inhibition of AITC-induced TRPA1 activation,human ankyrin-like TRPA1,no apparent inhibition
CCC1(c2ccccc2)C(=O)NC(=O)NC1=O [phenobarbital],Plasma concentration of the major active metabolite during primidone therapy,[4],15 to 40 µM
CCC1(c2ccccc2)C(=O)NCNC1=O [primidone],IC50,mouse TRPM3α2 [1],~0.6 µM
same,Hill coefficient of TRPM3 inhibition,mouse TRPM3α2 [1],1.4 ± 0.2
same,Effect on omega pore-like currents evoked by coapplied PregS and clotrimazole,"mouse TRPM3α2 [2]; 10 μM primidone, 40 μM PregS and 10 μM clotrimazole",inhibited
same,Effect on PregS-induced inward currents,"mouse TRPM3α2 [2]; 3 and 5 μM primidone, 35 μM PregS",almost completely abolished
same,Potency to block TRPM3 currents,mouse TRPM3α2 [2]; electrophysiological recordings,submicromolar potency
same,Inhibition of capsaicin-induced TRPV1 activation,rat TRPV1,no apparent inhibition
same,Inhibition of menthol-induced TRPM8 activation,human TRPM8,no apparent inhibition
same,Inhibition of AITC-induced TRPA1 activation,human ankyrin-like TRPA1,no apparent inhibition
same,Effect on [Ca2+]i during heat-induced TRPM3 activation,mouse TRPM3α2 [5],rapid and reversible decrease in [Ca^2+]i
same,Inhibition of [Ca2+]i responses of capsaicin treatment,"rat DRG neurones; 2 μM capsaicin, data not shown",not discernibly inhibited
same,Effect on [Ca2+]i in PregS-responsive DRG neurones,rat DRG neurones; PregS 35 μM,immediate decrease in [Ca^2+]i
same,Effect on PregS-induced responses at the human TRPM3 channel,human TRPM3α2,confirmed the effectiveness
same,Latency and total response duration to PregS-induced pain,"C57BL/6J mice [6]; primidone 0.5 mg·kg^−1 i.p., 20 minutes before PregS 5 nmol i.pl.",significant antinociception
same,"Nociception as duration per single response, compared with controls",C57BL/6J mice [6]; primidone 0.5 mg·kg^−1 i.p.,significantly reduced
same,"Nociception as duration per single response, compared with controls",C57BL/6J mice [6]; primidone 10 mg·kg^−1 i.p.,intensified
same,Number of responses to PregS,"C57BL/6J mice [6]; primidone 0.5, 2 and 10 mg·kg^−1 i.p.",not altered
same,Response latency on the hot plate,C57BL/6J mice [7]; primidone 10 mg·kg^−1 i.p.,did not differ from controls
same,Response latency on the hot plate,C57BL/6J mice [7]; primidone 0.5 and 2 mg·kg^−1 i.p.,prolonged the response latency
same,Exploratory activity (travelled distance),C57BL/6J mice [8],slight reduction of exploratory activity
same,Latency to tail withdrawal,C57BL/6J mice [9],prolonged the latency to tail withdrawal
same,"CFA-induced sensitization, hot plate latency",C57BL/6J mice [10],prevented the signs of CFA-induced sensitization
same,Therapeutic plasma concentrations,[4],20 to 50 µM
same,Plasma protein binding,[4]; no reference given,less than 10%
same,Relative distribution volume,[4]; no reference given,0.6 L/kg
Cc1c(Cl)cccc1Nc1ccccc1C(=O)O [tolfenamic acid],TRPM3 inhibition relative to mefenamic acid,mouse TRPM3α2 [1],less potent and poorly specific TRPM3 inhibitors
